Structures are written as SMILES.

Cytotoxicity data for 98 molecules are collected here from ChEMBL document CHEMBL4513216, “Probing the Open Global Health Chemical Diversity Library for Multistage-Active Starting Points for Next-Generation Antimalarials” (ACS Infect Dis, 2020).

A short description of this data set: Toxicity liver stage against HepG2, at 10uM. Further details: test concentration 10 uM, cell line HepG2-A16-CD81EGFP. The following applies: human, HepG2-A16-CD81EGFP cells; read-out: INHIBITION
Format: cell-based. Put shortly: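 Uninfected HepG2-A16-CD81EGFP cells, 3 × 10^3 per well, 1536-well, plated on prespotted compound at 10 μM final, parasite-free screening media added to match infected plates; puromycin 10 μM positive, DMSO 0.5% negative; run in parallel with 48 h PbLuc assay at 37 °C, 5% CO2; viability by CellTiter-Glo luminescence, normalized to controls.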
As to `CCC1CCc2c(c3ccccc3[nH]c2=O)O1` (stereo not drawn), the cytotoxicity at 10 µM was -1.1%.
As to `COc1ccc(CN2C[C@@H](F)[C@@H](OCc3nc4ccccc4[nH]3)C2)cn1`, the cytotoxicity at 10 µM is -2.59%.
Consider `CC(C)(C)c1coc([C@@H]2COCCN2Cc2c[nH]c3ccccc23)n1`, for which the cytotoxicity at 10 µM is -1.23%.
In the case of `CN(C)CCNc1c(-c2ccccc2)c(=O)c1=O`, the cytotoxicity at 10 µM is -9.11%.
Under `Cc1ccc(Nc2cc(N3CCN(S(C)(=O)=O)CC3)nc(C)n2)cc1` stands 6.91%.
Under `Cc1cccc(C(=O)N2CCCSCC2CN2CCCC2)c1` (stereo not drawn) stands 8.77%; under `O=C(N1CCOCC1)N1CC[C@H]2[C@@H]1CCC(=O)N2c1ccccc1`, 6.53%.
In the case of `Cc1cc(CN2CCC3(CC2)COC(COc2ccccn2)C3)no1` (stereo not drawn), the cytotoxicity at 10 µM was 5.8%.
With `COCCNC(=O)CSCc1nc(O)c2cc(C(C)C)sc2n1`, the cytotoxicity at 10 µM was -3.46%.
Under `COCCCN1C(=O)CC(N2CCN(c3ccc(F)cc3)CC2)C1=O` (stereo not drawn) stands 2.57%.
On to `CCOC(=O)CC(c1ccc(OC)c(OC)c1)c1c(O)n[nH]c1C` (stereo not drawn), for which the cytotoxicity at 10 µM stood at 1.64%.
Under `Cc1cc(C)c2c(c1)C1(CC(=O)Nc3c1cnn3C(C)C)C(=O)N2` (stereo not drawn) stands -2.51%; under `COC(=O)CNC(=O)CSCc1nc(O)c2cc(C(C)C)sc2n1`, 7.72%.
As for `COc1cccc2ccn(CCC(=O)N3CCCC(C(=O)O)C3)c12` (stereo not drawn), the cytotoxicity at 10 µM is -9.42%.
On to `Cc1cccn2c(=O)cc(OC(=O)c3ccccc3)nc12`, for which the cytotoxicity at 10 µM came to 0.64%.
As for `Cc1nc(C)n(CC2CN(c3ncccn3)Cc3nccn3C2)n1` (stereo not drawn), the cytotoxicity at 10 µM is -8.5%.
For `Cn1cc(CN2CC3(CCN(C(=O)c4ccoc4)C3)C2)cn1` the value was -8.45%.
Turning to `COCC1CC2(CCN(C(=O)c3ccc(OC)c(Cl)c3)CC2)CO1` (stereo not drawn), the cytotoxicity at 10 µM was 15.4%.
In the case of `COC(=O)Cn1ccc(=O)c2ccc(OC)cc21`, the cytotoxicity at 10 µM is -20.7%.
In the case of `CC(=O)N1CCOCC(Cc2ccc3c(ccn3C)c2)C1` (stereo not drawn), the cytotoxicity at 10 µM came out at 4.3%.
`Nc1ncnc2nc(C3CCN(C(=O)Cc4ccc(F)cc4)C3)ccc12` (stereo not drawn): the cytotoxicity at 10 µM amounted to 1.76%.
In the case of `CC(C)c1ncc(CN2CCCC2c2[nH]ncc2C(=O)N(C)C)cn1` (stereo not drawn), the cytotoxicity at 10 µM was 0.974%.
For the molecule `CC(=O)NCc1nccnc1C1CCN(C(=O)c2cc[nH]n2)CC1`, the cytotoxicity at 10 µM is -6.74%.
As to `O=C(Nc1nncs1)c1ccc(O)nc1`, the cytotoxicity at 10 µM was -6.37%.
As to `CC(C1CC1)N(C(=O)CNc1ccc(C#N)cc1)C1CC1` (stereo not drawn), the cytotoxicity at 10 µM is -5.28%.
For `O=C(NCc1ccnc(OCC(F)(F)F)c1)NCC1CCCO1` (stereo not drawn) the value was -4.05%.
For `Cc1ccc(C2CN(CCCS(=O)(=O)C(C)C)CCO2)c(C)c1` (stereo not drawn) the value was -2.36%.
For `N#Cc1cn(C2CC2)c(=O)n(Cc2noc(-c3ccsc3)n2)c1=O` the value was 0.836%; for `OC(CNCCc1nnc2ccccn12)c1ccc2c(c1)OCO2` (stereo not drawn), 4.06%.
On to `Cc1csc(C(C)(C)NCCCS(C)(=O)=O)n1`, for which the cytotoxicity at 10 µM was 6.11%.
Under `Cc1nc(C(C)C)sc1C(C)N(C)C(=O)c1ccc(=O)n(C)n1` (stereo not drawn) stands -1.94%; under `CC(C)CCc1noc(CN2CCCC(CNS(N)(=O)=O)C2)n1` (stereo not drawn), 2.48%; under `NC(=O)C(NC(=O)COCCc1ccccc1)c1ccccc1F` (stereo not drawn), -11%.
For `O=C(NCCN1CCOCC1)NCc1ccccc1-n1cccn1`, the cytotoxicity at 10 µM is -6.32%.
As to `CC(C)(C)S(=O)(=O)CCNC(=O)c1ccc2cc[nH]c2c1`, the cytotoxicity at 10 µM is -2.61%.
For the molecule `O=C(c1ccc2c(c1)CCC2)N1CCCCC1C1OCCO1` (stereo not drawn), the cytotoxicity at 10 µM amounted to 0.197%.
As to `CC(=O)N1CCN(C(=O)c2c(Cl)c3ccccc3n2C)CC1`, the cytotoxicity at 10 µM was 12.5%.
Regarding `Cc1ncncc1C(=O)N1CCCC(n2ccnc2C)C1` (stereo not drawn), the cytotoxicity at 10 µM is -2.17%.
Turning to `O=C(CN1CCS(=O)(=O)CC1)NCc1cccc(Br)c1`, the cytotoxicity at 10 µM was found to be 6.32%.
For `C[S+]([O-])c1nncn1CCc1ccccc1` (stereo not drawn) the value was -12.6%; for `Cc1ccc(N(C)C2CCN(C(=O)c3n[nH]c4c3CCC4)CC2)nn1`, 8%; for `Cc1ccc(Br)cc1C(=O)Nc1cc(C(N)=O)n(C)c1`, 1.41%.
`CC(C)OCc1noc(C2CC=CC2)n1`: the cytotoxicity at 10 µM came to 16.5%.
For `c1cc(CN2CCCC2)ccc1CNc1cncc2nnnn12` the value was 3.99%; for `CN(C)Cc1nc(C2(NC(=O)Nc3ccccc3)CCCC2)no1`, -0.871%; for `O=S(=O)(NC1CCC2(CC1)OCCO2)c1ccccc1Br`, -9.01%.
Turning to `COc1ccc(OC)c(CCNc2ncc(S(N)(=O)=O)s2)c1`, the cytotoxicity at 10 µM was 3.75%.
On to `Cc1cc(CN(C)Cc2cc3c(cc2OC(F)F)OCO3)on1`, for which the cytotoxicity at 10 µM was 0.658%.
Regarding `COc1ccc(OCC(=O)NC(C)c2ccc(F)cc2)c(C(=O)O)c1` (stereo not drawn), the cytotoxicity at 10 µM amounted to 2.89%.
As for `O=S(=O)(CCN1CCOC(Cn2cncn2)C1)c1ccccc1` (stereo not drawn), the cytotoxicity at 10 µM was -9.78%.
For `CSC(C)C(=O)NCCCc1cc(N)n(-c2ccccc2)n1` (stereo not drawn) the value was 3.25%; for `CC(C)OCCOCc1cccc(NC(=O)NCCn2ccnc2)c1`, -4.63%; for `CCOCCC(=O)Nc1cccc(Oc2ccccn2)c1`, 8.32%.
Take `CN(Cc1cnn(C)c1)C(=O)c1ccc(=O)n(C)n1`: the cytotoxicity at 10 µM is -7.87%.
In the case of `C[C@@H](CO)Nc1nccc(-c2cnc3sc(Cl)cn3c2=O)n1`, the cytotoxicity at 10 µM amounted to 2.52%.
`CO[C@H]1C[C@@H](O)C12CCN(C(=O)NCc1ccco1)CC2`: the cytotoxicity at 10 µM is -2.04%.
In the case of `Nc1nccc(-c2cccc3ccnn23)n1`, the cytotoxicity at 10 µM is -3.81%.
Take `CCC(C(=O)NC1CCN(S(C)(=O)=O)CC1)n1cccn1` (stereo not drawn): the cytotoxicity at 10 µM was -2.42%.
Under `O=C(CN1CCCCCC1)NCc1ccc2[nH]c(=O)[nH]c2c1` stands -2.86%; under `COCc1cc(N2C[C@@H](C)[C@](O)(C3CC3)C2)ncn1`, 3.73%; under `O=C(CCCN1CCCCC1)NC(C(=O)O)c1cccc(F)c1` (stereo not drawn), 1.91%.
For `O=C(NC1CC1)c1ccnc(-c2cc(NCCO)nc3[nH]ccc23)c1` the value was 5.61%; for `CC(=O)N1CCCN(c2nccc(-c3c(C)nn(C)c3C)n2)CC1`, 9.21%.
`COc1cccc2c(=O)n(Cc3cccnc3)cnc12`: the cytotoxicity at 10 µM was -7.85%.
Under `CSCCN1CCC(NC(=O)OC(C)(C)C)CC1` stands 12.3%; under `CC(C)c1cc(NC(=O)c2ccncc2)[nH]n1`, -0.396%; under `O=C(CCN1CCN(c2ccc3nncn3n2)CC1)N1CCCCC1`, -6.73%.
With `COC(=O)C(NC(=O)C1CCC1)c1cc(F)ccc1F` (stereo not drawn), the cytotoxicity at 10 µM amounted to 5.54%.
`COc1ccc(C(=O)N(C)Cc2c(C)noc2C)cn1`: the cytotoxicity at 10 µM is -12.9%.
Turning to `O=C(NCCn1nc2ccccn2c1=O)c1sccc1-c1ccccc1`, the cytotoxicity at 10 µM was -12.7%.
As for `Cn1nc2c(cc1=O)CN(Cc1nc(-c3ccccn3)no1)CC2`, the cytotoxicity at 10 µM was -3.51%.
Consider `CN(Cc1noc(C2CC2)n1)C1CCN(Cc2ccc(F)c(F)c2)C1` (stereo not drawn), for which the cytotoxicity at 10 µM was -0.279%.
For the molecule `Cc1csc(CNCc2c(C)nn(C)c2N2CCOCC2)n1`, the cytotoxicity at 10 µM was -9.07%.
With `Cc1cc(OCC(=O)N2CCCC(c3nccs3)C2)no1` (stereo not drawn), the cytotoxicity at 10 µM was 0.953%.
As for `CCOCCN1CCN(CC(=O)N2CCC2)CC1CC` (stereo not drawn), the cytotoxicity at 10 µM is -2.15%.
For `CCc1n[nH]c(C2CN(C(=O)c3ncoc3CC)CCO2)n1` (stereo not drawn) the value was 0.567%; for `Cn1ccc(C(=O)NCc2ccc(CN3CCCCC3)cc2)cc1=O`, -12.4%.
In the case of `CCc1nc(C)c(C(=O)NCCN2CCCC2)s1`, the cytotoxicity at 10 µM is 1.94%.
For `CS(=O)(=O)N1CCC(NC(=O)COc2ccccc2Cl)CC1` the value was -1.99%.
Turning to `COc1ncccc1NC(=O)NC1CCCN(c2ncccn2)C1` (stereo not drawn), the cytotoxicity at 10 µM was -28.8%.
Regarding `CN(CC(=O)N1CCCCC1c1nc(C(C)(C)C)cs1)C1CC1` (stereo not drawn), the cytotoxicity at 10 µM was -2.77%.
For `COc1cccc(CN2CCCC2Cn2nc(C)nc2C)c1` (stereo not drawn) the value was 0.665%.
Regarding `c1ccc(-c2nc(CNCCn3cccn3)cs2)cc1`, the cytotoxicity at 10 µM is -1.56%.
Consider `CSC(C)C(=O)N1CCCN(Cc2cnn(C(C)C)c2)CC1` (stereo not drawn), for which the cytotoxicity at 10 µM is -6.29%.
For `CC(NC(=O)N(C)CCCOc1ccc(F)cc1)c1nncn1C` (stereo not drawn), the cytotoxicity at 10 µM came out at 2.48%.
For the molecule `Cc1cnn(CC2CCCCN2CC(=O)Nc2c(C)n[nH]c2C)c1` (stereo not drawn), the cytotoxicity at 10 µM was 1.8%.
`COc1ccc(C(=O)N2CCC(Nc3ccc(C)nn3)CC2)c(F)c1`: the cytotoxicity at 10 µM was determined as 1.15%.
`O=C(O)[C@]12CCCN(Cc3ccncc3)C[C@H]1CN(c1ncccn1)C2`: the cytotoxicity at 10 µM is 2.59%.
Regarding `COc1ncnc2c1CCN(Cc1nccs1)CC2`, the cytotoxicity at 10 µM is 8.73%.
Take `Cn1cc(CN2CC[C@H]3O[C@H](C(=O)NCc4ccco4)CC[C@H]32)cn1`: the cytotoxicity at 10 µM was -1.85%.
For `Cc1ncsc1CN1CCO[C@H]2[C@H](Oc3ccccn3)CC[C@@H]21`, the cytotoxicity at 10 µM was -0.762%.
For `CC(=O)N1CCC2(CCN(Cc3ccccn3)C2=O)C1` (stereo not drawn), the cytotoxicity at 10 µM stood at 0.0869%.
Turning to `Cc1nn(C)c(N(C)C)c1CNC1CCc2c(F)cccc21` (stereo not drawn), the cytotoxicity at 10 µM is -5.87%.
Consider `CC(C)[C@H](N)C(=O)N1CCSc2ccccc2C1`, for which the cytotoxicity at 10 µM is -5.53%.
Consider `Cc1cc(C)c(CNCC(O)c2ccc(F)c(F)c2)c(C)c1` (stereo not drawn), for which the cytotoxicity at 10 µM was 6.59%.
`CC(C)C(=O)N1CC[C@@H]2[C@H](CC1)N(Cc1cccnc1)CCS2(=O)=O`: the cytotoxicity at 10 µM is -7.77%.
Consider `Cc1ccc(-n2cc3[nH]c(=O)[nH]n3c2=O)cc1`, for which the cytotoxicity at 10 µM came to 1.22%.
For `CC(=O)Nc1c(C)noc1C=Cc1ccc(S(=O)(=O)N2CCCC2)cc1`, the cytotoxicity at 10 µM worked out at 0.931%.
